Assay outcomes: PubChem BioAssay, several laboratories
ALR H2O2 inh – inhibitors of human ALR sulfhydryl oxidase, primary screen, biochemical, H2O2 detection, HRP-luminol luminescence, single point; purified ALR, DTT oxidation; inhibition, % (test concentration not listed); 3.8% of 290,000 active;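 active = mean replicate inhibition above about 79%, with every replicate also reaching it, limit read from the data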
Target sequence (P55789 whole entry, looked up): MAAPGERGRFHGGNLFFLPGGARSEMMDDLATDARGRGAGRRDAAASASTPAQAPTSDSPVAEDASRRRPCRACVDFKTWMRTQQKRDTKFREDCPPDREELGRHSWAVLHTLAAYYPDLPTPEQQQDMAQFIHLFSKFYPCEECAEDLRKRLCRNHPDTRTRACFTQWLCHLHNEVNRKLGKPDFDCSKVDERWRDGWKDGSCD
ATG4B inh – ATG4B protease inhibitors, primary screen, biochemical, fluorescence, uHTS | Cysteine protease ATG4B (Homo sapiens), Q9Y4P1 | ATG4B cleavage of LC3-PLA2, NBD-HPC fluorescence, 1 h | inhibition, % at 8.33 µM | 0.51% of 340,000 active | AID 504462, 2011; in the data active = inhibition above about 40%
NLRP3 yeast inh – NALP3 inflammasome inhibitors in reconstituted yeast, primary screen, luminescence, uHTS. Yeast reconstituted NLRP3/ASC/caspase-1, beta-gal luminescence, 24 h. inhibition, % at 10 µM. 0.39% of 330,000 active. AID 2825, 2010;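 active = inhibition of 50% or more; inactive = inhibition below 50%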
NALP1 inh – NALP1 inflammasome inhibitors in reconstituted yeast, colorimetric, S. cerevisiae, triplicate retest. 0.61% of 280,000 active. inhibition, % at 10 µM. AID 2071, 2009. S. cerevisiae NALP1/ASC/caspase-1 growth, X-gal OD620, 72 h; in the data active = inhibition mostly above about 24%, no sharp cut-off; inactive = mostly below about 32%
UCH37 inh – inhibitors of human UCH37 deubiquitinase, primary screen, biochemical, Ub-AMC cleavage, fluorescence. Ubiquitin carboxyl-terminal hydrolase isozyme L5 (Homo sapiens), Q9Y5K5. purified proteasome/UCH37. inhibition, % (concentration not given with the values). 0.33% of 330,000 active;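 active = mean inhibition over replicate wells above about 20%, limit read from the data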
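Material: human UCH37 enzyme supplied as purified proteasome complex. Measure: % inhibition of Ub-AMC cleavage fluorescence. Medium: pH 7.4 Tris-HCl (50 mM) with ovalbumin, ATP-MgCl2, DTT. Times: 30 min preincubation with enzyme, 25 min cleavage at room temperature. Detection: AMC fluorescence intensity at 355/460 nm.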
Calb FLC – C. albicans growth inhibition with fluconazole, primary screen, CaCi-2 strain, Alamar Blue fluorescence; C. albicans CaCi-2 (fluconazole-resistant clinical isolate) + fluconazole, 48 h; growth inhibition, % (concentration not given with the values); 0.57% of 300,000 active;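 active = growth inhibition above about 58% in most replicates, limit read from the data, passing the limit was not always enough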;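 also: all wells also contain fluconazole at 8 µg/ml as a sub-toxic cotreatment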
ATG4B confirm – ATG4B protease inhibitors, retest, confirmation, biochemical, fluorescence, single concentration | shares compounds with ATG4B inh | ATG4B protease fluorescent substrate cleavage assay | inhibition, % at 8.33 µM | 92% of 320 active; in the data active = inhibition above about 39%
PLA2 counter – PLA2 enzyme inhibition, counter-screen for ATG4B inhibitor project, biochemical, single concentration, uHTS hits. shares compounds with ATG4B inh. purified PLA2, NBD-C6-HPC fluorescence, 45 min. inhibition, % at 8.33 µM. 66% of 1,600 active; in the data active = inhibition above about 50%
Target sequence (P04054 whole entry, looked up): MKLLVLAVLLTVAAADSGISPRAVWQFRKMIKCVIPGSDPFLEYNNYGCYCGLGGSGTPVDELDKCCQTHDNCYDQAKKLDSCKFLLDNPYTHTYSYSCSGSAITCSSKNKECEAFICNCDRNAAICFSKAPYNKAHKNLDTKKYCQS
Each line names hits and unclear results; the compound was inactive in the other large screens (follow-up assays come after a bar, where shown). Rows were chosen to be rich in hits. Some 4.8% of all compounds tested hit in one or more screens of this group.

Cc1ccc(C=NNC(=O)CN(Cc2ccccc2)S(=O)(=O)c2ccc3c(c2)OCCO3)cc1	none (no result: ALR H2O2 inh, ATG4B inh, NLRP3 yeast inh, NALP1 inh, Calb FLC)
NC(=O)c1cnn(-c2cccc(Cl)c2)c1N	none
CCOc1ccc(S(=O)(=O)NN=Cc2ccc3c(c2)OCO3)cc1	none (no result: ALR H2O2 inh, ATG4B inh, NLRP3 yeast inh, NALP1 inh, Calb FLC)
c1cncc(-c2nc(NCCCN3CCOCC3)c3c4c(sc3n2)CCC4)c1	ATG4B inh 40 | PLA2 counter 57
COc1ccc(C)cc1N1C(=N)/C(=C2/Nc3ccccc3S2)C(c2ccccc2)C1=O (configuration not stated)	ATG4B inh 50.5 (no result: ALR H2O2 inh, NLRP3 yeast inh, Calb FLC) | PLA2 counter inactive
O=C(Nc1cc(S(=O)(=O)Nc2ccc(Cl)cc2)ccc1N1CCCCC1)c1ccc(F)cc1	ATG4B inh 42.3 | PLA2 counter inactive
Cc1cccn2c(=O)c3cc(C(=O)NCCc4ccccc4)c(=N)n(Cc4ccco4)c3nc12	none
COc1ccc2c(-c3ccccc3)cc(SCC(N)=O)nc2c1	ATG4B inh 57.9 (no result: ALR H2O2 inh, NALP1 inh) | PLA2 counter 57.4
O=C(c1noc2c1CCCC2)N1CCN(c2ccc(F)cc2)CC1	none
CCCNC(=S)N1CCN(c2nc(C)nc3sc4c(c23)CCCC4)CC1	ATG4B inh 48.5 | PLA2 counter 77.8
COc1cc(/C=C(\C#N)C(=O)NCCc2ccccc2)cc(OC)c1O	none
Cc1ccc(-c2nnc(Nc3ccc(CC(N)=O)cc3)c3ccccc23)cc1S(N)(=O)=O	ATG4B inh 88 | PLA2 counter 89
Cc1ccc(NC(=S)NCc2ccc(Cl)cc2)c(OC(F)F)c1	ATG4B inh 47 | PLA2 counter 55
CC(=O)Nc1ccc(C(C)=NNS(=O)(=O)c2ccc(C)cc2)cc1	none (no result: ALR H2O2 inh, ATG4B inh, NLRP3 yeast inh, NALP1 inh, Calb FLC)
O=C(COC(=O)c1ccccc1Nc1ccccc1)NCc1ccccc1Cl	ATG4B inh 49 | PLA2 counter inactive
OCCc1ccc(O)cc1	none (no result: NALP1 inh, Calb FLC)
COc1ccccc1C(=O)ON=C1CCCc2c1ccc(OC)c2[N+](=O)[O-]	none (no result: ALR H2O2 inh, ATG4B inh, NLRP3 yeast inh, NALP1 inh, Calb FLC)
COc1ccc(C=NNC(=O)c2ccc(Br)o2)cc1Cn1cc([N+](=O)[O-])cn1	none (no result: ALR H2O2 inh, ATG4B inh, NLRP3 yeast inh, NALP1 inh, Calb FLC)
CCOc1c(Br)cc(C(N)=O)cc1OCc1ccccc1	ALR H2O2 inh inconclusive, ATG4B inh 78.7 | PLA2 counter 80.1
Fc1ccc(CNC(=S)NCc2ccccc2)cc1	ATG4B inh 43 (no result: UCH37 inh) | ATG4B confirm 71 | PLA2 counter inactive
O=C(/C=C/c1ccccc1[N+](=O)[O-])Oc1ccccc1	none (no result: ATG4B inh, UCH37 inh)
CC(C)(C)c1cc(-c2csc(Nc3ccccc3)[n+]2Cc2ccc(C(=O)O)cc2)cc(C(C)(C)C)c1O	ATG4B inh 45.8, Calb FLC inconclusive | PLA2 counter 55.9
CCn1c(CCCCc2n[nH]c(=S)n2CC)n[nH]c1=S	none
COCCCNC(=S)N1CCN(c2nc(C)nc3sc4c(c23)CCCC4)CC1	ATG4B inh 46.8 | PLA2 counter 62.6
CCCCNC(=S)NN=Cc1sccc1C	none (no result: ALR H2O2 inh, ATG4B inh, NLRP3 yeast inh, NALP1 inh, Calb FLC)
O=C1C(=O)c2c(C(=O)c3ccccc3)coc2-c2ccccc21	ATG4B inh 65 | PLA2 counter 89
Cc1cc(NN=Cc2ccccc2Br)nc2ccccc12	none (no result: ALR H2O2 inh, ATG4B inh, NLRP3 yeast inh, NALP1 inh, Calb FLC)
CCOc1cc2c3c(c1)C1(Nc4ccccc4S1)C(=O)N3C(C)(C)CC2C (configuration not stated)	ATG4B inh 43.2 | PLA2 counter inactive
C[C@H]1CN([C@@H](C)CO)C(=O)c2cc(NC(=O)NC3CCCCC3)ccc2O[C@H]1CN(C)C(=O)Nc1ccc(C(F)(F)F)cc1	ATG4B inh 62 (no result: NALP1 inh, Calb FLC) | PLA2 counter 74
CCn1c(SCC(=O)N/N=C/c2cc(OC)c(OC)c(OC)c2)nc2ccccc21	none (no result: UCH37 inh)
COc1ccc(Nc2cc(C(=O)N3CCc4ccccc4C3)c3ccccc3n2)c(OC)c1	ATG4B inh 67.7 | PLA2 counter 81.5
NC(=O)COc1ccc(Nc2nnc(-c3ccc(O)cc3)c3ccccc23)cc1	ALR H2O2 inh 99, ATG4B inh 57 | PLA2 counter 69
Clc1ccc(-c2cn3cc(Cl)ccc3n2)cc1	none
Cc1ccc(-c2nnc(Nc3ccc(CC(N)=O)cc3)c3ccccc23)cc1	ATG4B inh 97 | PLA2 counter 97
Fc1ccc(C2CC(c3ccco3)=Nc3ccccc3S2)cc1 (configuration not stated)	ATG4B inh 45.6 | PLA2 counter 66.6
